In brackets after ≈: the same amount, converted by molar mass.
Experiments:
Penicillium digitatum [1] = test: Fungicidal activity against Penicillium digitatum assessed as inhibition of mycelium at 1 ug/ml measured after 48 hr; type: functional
Method in brief: (§1)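 Poisoned-agar test on P. digitatum. Compounds in DMSO were mixed into molten agar at about 45–50 °C, at 1–50 μg/mL. Blank medium was the control. 5 mm plugs taken from the margins of actively growing mycelial colonies were placed at plate centres. Plates were run in triplicate at 26 °C in darkness. Colony diameter was read at 48 h; inhibition % = (control − treated diameter)/control diameter.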

Penicillium digitatum [2] = test: Fungicidal activity against Penicillium digitatum assessed as inhibition of mycelium at 5 ug/ml measured after 48 hr; type: functional; method in brief: as §1
Penicillium digitatum [3] = test: Fungicidal activity against Penicillium digitatum assessed as inhibition of mycelium at 10 ug/ml measured after 48 hr; type: functional; method in brief: as §1
Penicillium digitatum [4] = test: Fungicidal activity against Penicillium digitatum assessed as inhibition of mycelium at 50 ug/ml measured after 48 hr; type: functional; method in brief: as §1
Penicillium digitatum [5] = test: Fungicidal activity against Penicillium digitatum assessed as inhibition of mycelium measured after 48 hr; type: functional, organism-based; method in brief: as §1
Penicillium digitatum [6] = test: Fungicidal activity against Penicillium digitatum assessed as inhibition of mycelium at 25 ug/ml measured after 48 hr; type: functional; method in brief: as §1
[7] = target: T1, P450 sterol 14-alpha-demethylase (Penicillium digitatum, UniProt E3SW77); test: Binding affinity to Penicillium digitatum CYP51
T1 sequence (E3SW77 whole entry): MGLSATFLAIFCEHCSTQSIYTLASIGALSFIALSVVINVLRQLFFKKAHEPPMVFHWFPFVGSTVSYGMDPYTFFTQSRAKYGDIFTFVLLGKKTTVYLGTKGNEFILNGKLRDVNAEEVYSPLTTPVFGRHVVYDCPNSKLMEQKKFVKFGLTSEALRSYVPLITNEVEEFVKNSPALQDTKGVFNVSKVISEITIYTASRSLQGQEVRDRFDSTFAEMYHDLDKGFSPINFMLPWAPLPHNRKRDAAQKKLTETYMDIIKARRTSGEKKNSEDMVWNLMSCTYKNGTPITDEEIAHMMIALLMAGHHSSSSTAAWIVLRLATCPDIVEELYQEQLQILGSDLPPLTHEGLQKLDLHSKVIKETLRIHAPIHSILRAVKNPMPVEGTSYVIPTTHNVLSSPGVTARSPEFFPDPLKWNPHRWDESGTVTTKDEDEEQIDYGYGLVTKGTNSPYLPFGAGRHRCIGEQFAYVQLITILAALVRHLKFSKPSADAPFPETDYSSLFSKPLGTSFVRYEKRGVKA
Method in brief: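 Recombinant His-tagged P. digitatum CYP51 from E. coli BL21(DE3), Ni-NTA purified, in 100 mM PBS pH 7.2. Difference spectra at 350−500 nm were recorded 1 min after adding compound at room temperature, with DMSO below 0.5%. Kd came from a Hanes−Woolf plot of [I] versus [I]/ΔA, using Amax from the saturated absorbance shift.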

Penicillium digitatum [8] = test: Antifungal activity against Penicillium digitatum assessed as growth inhibition

Structure (SMILES): CC(=O)CC1c2ccccc2N=C(n2ccnc2)N1C(C)C (configuration not stated)
- inhibition at 1 µg/mL (Penicillium digitatum [1]): 0%
- inhibition at 5 µg/mL (Penicillium digitatum [2]): 4%
- inhibition at 10 µg/mL (Penicillium digitatum [3]): 15%
- inhibition at 50 µg/mL (Penicillium digitatum [4]): 28%
- IC50 (Penicillium digitatum [5]): 126 µg/mL (≈ 425 µM)

Structure (SMILES): CCCCN1C(n2ccnc2)=Nc2ccccc2C1CC(C)=O (configuration not stated)
- inhibition at 25 µg/mL (Penicillium digitatum [6]): 57%
- inhibition at 1 µg/mL (Penicillium digitatum [1]): 5%
- Kd [7]: 13.3 µM
- inhibition at 5 µg/mL (Penicillium digitatum [2]): 14%
- inhibition at 10 µg/mL (Penicillium digitatum [3]): 29%
- IC50 (Penicillium digitatum [8]): 50.2 µM
- inhibition at 50 µg/mL (Penicillium digitatum [4]): 100%
- IC50 (Penicillium digitatum [5]): 15.6 µg/mL (≈ 50.2 µM)

Structure (SMILES): CC(=O)CC1c2ccccc2N=C(n2ccnc2)N1c1ccc(Cl)cc1 (configuration not stated)
- inhibition at 25 µg/mL (Penicillium digitatum [6]): 100%
- inhibition at 1 µg/mL (Penicillium digitatum [1]): 0%
- Kd [7]: 2.91 µM
- inhibition at 5 µg/mL (Penicillium digitatum [2]): 14%
- inhibition at 10 µg/mL (Penicillium digitatum [3]): 35%
- IC50 (Penicillium digitatum [8]): 28.5 µM
- inhibition at 50 µg/mL (Penicillium digitatum [4]): 100%
- IC50 (Penicillium digitatum [5]): 10.4 µg/mL (≈ 28.5 µM)

Structure (SMILES): CC(=O)CC1c2ccccc2N=C(n2ccnc2)N1c1ccc(F)cc1 (configuration not stated)
- inhibition at 25 µg/mL (Penicillium digitatum [6]): 100%
- inhibition at 1 µg/mL (Penicillium digitatum [1]): 9%
- Kd [7]: 0.976 µM
- inhibition at 5 µg/mL (Penicillium digitatum [2]): 52%
- inhibition at 10 µg/mL (Penicillium digitatum [3]): 86%
- IC50 (Penicillium digitatum [8]): 11.9 µM
- inhibition at 50 µg/mL (Penicillium digitatum [4]): 100%
- IC50 (Penicillium digitatum [5]): 4.14 µg/mL (≈ 11.9 µM)

Structure (SMILES): CC(=O)CC1c2ccccc2N=C(n2ccnc2)N1c1ccccc1 (configuration not stated)
- inhibition at 1 µg/mL (Penicillium digitatum [1]): 8%
- inhibition at 5 µg/mL (Penicillium digitatum [2]): 29%
- inhibition at 10 µg/mL (Penicillium digitatum [3]): 61%
- inhibition at 50 µg/mL (Penicillium digitatum [4]): 100%
- IC50 (Penicillium digitatum [5]): 5.06 µg/mL (≈ 15.3 µM)

Structure (SMILES): CC(=O)CC1c2cc(Cl)ccc2N=C(n2ccnc2)N1c1ccc(F)cc1 (configuration not stated)
- inhibition at 25 µg/mL (Penicillium digitatum [6]): 100%
- inhibition at 1 µg/mL (Penicillium digitatum [1]): 9%
- Kd [7]: 2.4 µM
- inhibition at 5 µg/mL (Penicillium digitatum [2]): 21%
- inhibition at 10 µg/mL (Penicillium digitatum [3]): 64%
- IC50 (Penicillium digitatum [8]): 18.6 µM
- inhibition at 50 µg/mL (Penicillium digitatum [4]): 100%
- IC50 (Penicillium digitatum [5]): 7.12 µg/mL (≈ 18.6 µM)

Structure (SMILES): CC(=O)CC1c2cc(Cl)ccc2N=C(n2cncn2)N1c1ccccc1 (configuration not stated)
- inhibition at 50 µg/mL (Penicillium digitatum [4]): 8%
- IC50 (Penicillium digitatum [5]): > 50 µg/mL

Structure (SMILES): CC(=O)CC1c2cc(Cl)ccc2N=C(n2cncn2)N1C(C)C (configuration not stated)
- inhibition at 50 µg/mL (Penicillium digitatum [4]): 17%
- IC50 (Penicillium digitatum [5]): > 50 µg/mL

Structure (SMILES): CC(=O)CC1c2ccccc2N=C(n2cncn2)N1c1ccccc1 (configuration not stated)
- inhibition at 1 µg/mL (Penicillium digitatum [1]): 0%
- inhibition at 5 µg/mL (Penicillium digitatum [2]): 0%
- inhibition at 10 µg/mL (Penicillium digitatum [3]): 11%
- inhibition at 50 µg/mL (Penicillium digitatum [4]): 24%
- IC50 (Penicillium digitatum [5]): 129 µg/mL (≈ 389 µM)

Structure (SMILES): CC(=O)CC1c2ccccc2N=C(n2cncn2)N1c1cccc(C)c1 (configuration not stated)
- inhibition at 1 µg/mL (Penicillium digitatum [1]): 0%
- inhibition at 5 µg/mL (Penicillium digitatum [2]): 12%
- inhibition at 10 µg/mL (Penicillium digitatum [3]): 19%
- inhibition at 50 µg/mL (Penicillium digitatum [4]): 44%
- IC50 (Penicillium digitatum [5]): 60.1 µg/mL (≈ 174 µM)

Structure (SMILES): CC(=O)CC1c2ccccc2N=C(n2cncn2)N1c1ccc(Cl)cc1 (configuration not stated)
- inhibition at 50 µg/mL (Penicillium digitatum [4]): 10%
- IC50 (Penicillium digitatum [5]): > 50 µg/mL

Structure (SMILES): CC(=O)CC1c2ccccc2N=C(n2cncn2)N1c1ccc(F)cc1 (configuration not stated)
- inhibition at 50 µg/mL (Penicillium digitatum [4]): 14%
- IC50 (Penicillium digitatum [5]): > 50 µg/mL

Structure (SMILES): CC(=O)CC1c2ccccc2N=C(n2cncn2)N1C(C)C (configuration not stated)
- inhibition at 50 µg/mL (Penicillium digitatum [4]): 10%
- IC50 (Penicillium digitatum [5]): > 50 µg/mL

Structure (SMILES): CC(C)(C)C(=O)CC1c2ccccc2N=C(n2cncn2)N1c1ccccc1 (configuration not stated)
- inhibition at 1 µg/mL (Penicillium digitatum [1]): 0%
- inhibition at 5 µg/mL (Penicillium digitatum [2]): 8%
- inhibition at 10 µg/mL (Penicillium digitatum [3]): 15%
- inhibition at 50 µg/mL (Penicillium digitatum [4]): 35%
- IC50 (Penicillium digitatum [5]): 90 µg/mL (≈ 241 µM)

Structure (SMILES): Cc1cccc(N2C(n3cncn3)=Nc3ccccc3C2CC(=O)C(C)(C)C)c1 (configuration not stated)
- inhibition at 1 µg/mL (Penicillium digitatum [1]): 0%
- inhibition at 5 µg/mL (Penicillium digitatum [2]): 8%
- inhibition at 10 µg/mL (Penicillium digitatum [3]): 22%
- inhibition at 50 µg/mL (Penicillium digitatum [4]): 40%
- IC50 (Penicillium digitatum [5]): 67.1 µg/mL (≈ 173 µM)

Structure (SMILES): CC(=O)CC1c2cc(Cl)ccc2N=C(n2ccnc2)N1C(C)C (configuration not stated)
- inhibition at 1 µg/mL (Penicillium digitatum [1]): 0%
- inhibition at 5 µg/mL (Penicillium digitatum [2]): 8%
- inhibition at 10 µg/mL (Penicillium digitatum [3]): 12%
- inhibition at 50 µg/mL (Penicillium digitatum [4]): 30%
- IC50 (Penicillium digitatum [5]): 128 µg/mL (≈ 387 µM)

Structure (SMILES): CC(C)(C)C(=O)C(Oc1ccc(Cl)cc1)n1cncn1 (configuration not stated) [TRIADIMEFON]
- inhibition at 25 µg/mL (Penicillium digitatum [6]): 100%
- inhibition at 1 µg/mL (Penicillium digitatum [1]): 0%
- inhibition at 5 µg/mL (Penicillium digitatum [2]): 27%
- inhibition at 10 µg/mL (Penicillium digitatum [3]): 60%
- inhibition at 50 µg/mL (Penicillium digitatum [4]): 100%

Reference: ChEMBL document CHEMBL3046149, “Synthesis, fungicidal activity, and sterol 14α-demethylase binding interaction of 2-azolyl-3,4-dihydroquinazolines on Penicillium digitatum” (J Agric Food Chem, 2013)
